Test results as given in ChEMBL document CHEMBL3351359, “Design and synthesis of novel 2,4-diaryl-5H-indeno[1,2-b]pyridine derivatives, and their evaluation of topoisomerase inhibitory activity and cytotoxicity” (Bioorg Med Chem, 2015).

Assays:
[1] = biological target: T1, DNA topoisomerase 1 (Homo sapiens) (UniProt P11387); test: Inhibition of human recombinant topoisomerase-1 assessed as conversion of super-coiled plasmid DNA pBR322 to relaxed DNA at 100 uM after 30 mins by ethidium bromide staining-based agarose gel electrophoresis (reference value: 45.2%)
T1 sequence (whole entry): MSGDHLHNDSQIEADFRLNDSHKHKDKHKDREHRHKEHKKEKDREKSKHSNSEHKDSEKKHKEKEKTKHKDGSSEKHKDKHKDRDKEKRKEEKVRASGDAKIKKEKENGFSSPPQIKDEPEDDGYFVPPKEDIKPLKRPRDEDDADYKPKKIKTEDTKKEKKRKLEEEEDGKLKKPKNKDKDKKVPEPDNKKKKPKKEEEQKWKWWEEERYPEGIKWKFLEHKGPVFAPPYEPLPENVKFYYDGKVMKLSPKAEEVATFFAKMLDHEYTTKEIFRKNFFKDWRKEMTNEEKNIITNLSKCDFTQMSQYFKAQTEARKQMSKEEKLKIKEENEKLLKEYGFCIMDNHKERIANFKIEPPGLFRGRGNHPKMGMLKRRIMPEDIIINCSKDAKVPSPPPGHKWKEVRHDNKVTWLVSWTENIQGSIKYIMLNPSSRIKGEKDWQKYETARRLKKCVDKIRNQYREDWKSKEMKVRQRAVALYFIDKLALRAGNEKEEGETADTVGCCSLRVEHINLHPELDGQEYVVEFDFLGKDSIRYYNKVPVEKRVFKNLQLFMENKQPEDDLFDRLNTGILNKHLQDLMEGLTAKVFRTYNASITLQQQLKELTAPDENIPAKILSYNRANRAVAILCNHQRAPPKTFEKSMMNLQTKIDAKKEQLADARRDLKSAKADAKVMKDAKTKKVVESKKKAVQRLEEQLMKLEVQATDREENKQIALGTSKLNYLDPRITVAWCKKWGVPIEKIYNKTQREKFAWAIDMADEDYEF
In short: (§1)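 Relaxation of supercoiled pBR322 (100 ng) by 0.4 units recombinant human topo I, with or without compound (20 mM DMSO stocks), for 30 min at 37 °C. Buffer: 10 mM Tris-HCl pH 7.9, 150 mM NaCl, 0.1% BSA, 1 mM spermidine, 5% glycerol. Stopped with sarcosyl. Run on 1% agarose in TAE at 15 V for 7 h, stained with ethidium bromide, bands quantified under UV.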

[2] = biological target: T1, DNA topoisomerase 1 (Homo sapiens); test: Inhibition of human recombinant topoisomerase-1 assessed as conversion of super-coiled plasmid DNA pBR322 to relaxed DNA at 100 uM after 30 mins by ethidium bromide staining-based agarose gel electrophoresis relative to camptothecin
[3] = biological target: T1, DNA topoisomerase 1 (Homo sapiens); test: Inhibition of human recombinant topoisomerase-1 assessed as conversion of super-coiled plasmid DNA pBR322 to relaxed DNA at 20 uM after 30 mins by ethidium bromide staining-based agarose gel electrophoresis (reference value: 25.9%); in short: as §1
[4] = biological target: DNA topoisomerase 2-alpha (Homo sapiens) (UniProt P11388); test: Inhibition of human recombinant topoisomerase-2 alpha assessed as conversion of super-coiled plasmid DNA pBR322 to relaxed DNA at 100 uM after 30 mins by ethidium bromide staining-based agarose gel electrophoresis (reference value: 32.4%)
DNA topoisomerase 2-alpha (Homo sapiens), sequence (P11388 whole entry): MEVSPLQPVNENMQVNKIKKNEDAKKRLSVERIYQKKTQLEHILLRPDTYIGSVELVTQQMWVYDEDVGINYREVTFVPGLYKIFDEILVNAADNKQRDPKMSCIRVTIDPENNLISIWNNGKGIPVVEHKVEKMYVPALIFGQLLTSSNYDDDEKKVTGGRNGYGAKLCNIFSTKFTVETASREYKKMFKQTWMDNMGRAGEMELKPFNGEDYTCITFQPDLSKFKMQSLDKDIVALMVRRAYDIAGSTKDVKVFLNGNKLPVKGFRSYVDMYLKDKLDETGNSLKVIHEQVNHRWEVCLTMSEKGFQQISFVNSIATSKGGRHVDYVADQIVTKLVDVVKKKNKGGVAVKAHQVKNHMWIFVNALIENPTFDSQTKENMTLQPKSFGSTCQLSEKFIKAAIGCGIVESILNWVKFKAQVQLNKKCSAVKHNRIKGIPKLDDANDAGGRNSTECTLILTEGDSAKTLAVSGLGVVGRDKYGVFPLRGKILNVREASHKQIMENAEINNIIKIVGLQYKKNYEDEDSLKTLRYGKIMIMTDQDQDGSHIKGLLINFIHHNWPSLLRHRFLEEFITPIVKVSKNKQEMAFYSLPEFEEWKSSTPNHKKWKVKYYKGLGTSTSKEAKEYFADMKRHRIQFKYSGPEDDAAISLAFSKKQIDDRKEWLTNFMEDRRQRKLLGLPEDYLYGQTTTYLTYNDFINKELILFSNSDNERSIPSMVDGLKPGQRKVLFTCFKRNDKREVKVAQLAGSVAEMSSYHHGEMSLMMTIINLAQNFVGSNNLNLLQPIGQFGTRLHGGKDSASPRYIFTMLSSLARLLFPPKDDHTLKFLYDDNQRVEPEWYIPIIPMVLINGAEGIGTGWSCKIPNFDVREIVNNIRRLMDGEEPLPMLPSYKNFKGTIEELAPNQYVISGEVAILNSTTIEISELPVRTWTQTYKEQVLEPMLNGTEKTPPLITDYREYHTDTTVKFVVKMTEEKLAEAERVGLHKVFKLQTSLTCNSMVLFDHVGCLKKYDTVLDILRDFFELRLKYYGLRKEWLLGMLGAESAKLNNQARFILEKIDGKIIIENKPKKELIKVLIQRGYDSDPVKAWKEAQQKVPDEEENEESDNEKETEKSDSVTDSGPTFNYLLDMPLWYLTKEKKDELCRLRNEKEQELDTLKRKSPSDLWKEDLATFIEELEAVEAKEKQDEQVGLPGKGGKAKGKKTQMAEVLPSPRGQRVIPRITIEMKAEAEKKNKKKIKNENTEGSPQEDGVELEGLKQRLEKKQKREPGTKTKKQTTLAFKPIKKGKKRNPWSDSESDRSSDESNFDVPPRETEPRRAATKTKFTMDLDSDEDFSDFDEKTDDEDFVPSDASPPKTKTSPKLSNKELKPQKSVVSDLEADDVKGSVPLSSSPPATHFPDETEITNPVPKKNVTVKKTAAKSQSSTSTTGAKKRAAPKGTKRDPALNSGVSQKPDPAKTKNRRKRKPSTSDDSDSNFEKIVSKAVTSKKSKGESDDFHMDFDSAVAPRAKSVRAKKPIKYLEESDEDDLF
In short: (§2)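 Supercoiled pBR322 (200 ng) incubated with 1 unit human topo IIα, with or without compound, for 30 min at 30 °C. Buffer: 10 mM Tris-HCl pH 7.9, 50 mM NaCl, 5 mM MgCl2, 1 mM EDTA, 1 mM ATP, 15 μg/mL BSA. Stopped with EDTA. Run on 1% agarose in TAE at 25 V for 4 h, stained with ethidium bromide, supercoiled DNA quantified under UV.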

[5] = biological target: DNA topoisomerase 2-alpha (Homo sapiens) (UniProt P11388); test: Inhibition of human recombinant topoisomerase-2 alpha assessed as conversion of super-coiled plasmid DNA pBR322 to relaxed DNA at 100 uM after 30 mins by ethidium bromide staining-based agarose gel electrophoresis relative to etoposide
MCF7 = test: Cytotoxicity against human MCF7 cells after 2 days by CCK-8 assay; assay type: functional, cell-based; conditions: MCF7, 48 h
In short: (§3)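 Cells seeded at 2~4 × 10^4 per well, grown overnight in medium with 10% FBS at 37 °C, 5% CO2. On day 2, after 4 h FBS starvation, medium replaced with medium containing graded compound concentrations. On day 4, CCK-8 added for 4 h, then absorbance read at 450 nm. IC50 from four-parameter logistic fit. Mean ± S.D. of three experiments, each run in triplicate.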

HeLa = test: Cytotoxicity against human HeLa cells after 2 days by CCK-8 assay; assay type: functional, cell-based; conditions: 48 h; in short: as §3
DU-145 = test: Cytotoxicity against human DU145 cells after 2 days by CCK-8 assay; assay type: functional, cell-based; conditions: DU-145, 48 h; in short: as §3
[6] = Cytotoxicity against human HCT15 cells after 2 days by CCK-8 assay; assay type: functional, cell-based; conditions: HCT-15, 48 h; in short: as §3
[7] = biological target: T1, DNA topoisomerase 1 (Homo sapiens); test: Inhibition of human recombinant topoisomerase-1 assessed as conversion of super-coiled plasmid DNA pBR322 to relaxed DNA at 100 uM after 30 mins by ethidium bromide staining-based agarose gel electrophoresis (reference value: 51.5%); in short: as §1
[8] = biological target: DNA topoisomerase 2-alpha (Homo sapiens) (UniProt P11388); test: Inhibition of human recombinant topoisomerase-2 alpha assessed as conversion of super-coiled plasmid DNA pBR322 to relaxed DNA at 100 uM after 30 mins by ethidium bromide staining-based agarose gel electrophoresis (reference value: 83.7%); in short: as §2
[9] = biological target: DNA topoisomerase 2-alpha (Homo sapiens) (UniProt P11388); test: Inhibition of human recombinant topoisomerase-2 alpha assessed as conversion of super-coiled plasmid DNA pBR322 to relaxed DNA at 20 uM after 30 mins by ethidium bromide staining-based agarose gel electrophoresis (reference value: 42.1%); in short: as §2
[10] = biological target: T1, DNA topoisomerase 1 (Homo sapiens); test: Inhibition of human recombinant topoisomerase-1 assessed as conversion of super-coiled plasmid DNA pBR322 to relaxed DNA at 100 uM after 30 mins by ethidium bromide staining-based agarose gel electrophoresis (reference value: 62.9%); in short: as §1
[11] = biological target: T1, DNA topoisomerase 1 (Homo sapiens); test: Inhibition of human recombinant topoisomerase-1 assessed as conversion of super-coiled plasmid DNA pBR322 to relaxed DNA at 20 uM after 30 mins by ethidium bromide staining-based agarose gel electrophoresis (reference value: 19.6%); in short: as §1
[12] = biological target: DNA topoisomerase 2-alpha (Homo sapiens) (UniProt P11388); test: Inhibition of human recombinant topoisomerase-2 alpha assessed as conversion of super-coiled plasmid DNA pBR322 to relaxed DNA at 100 uM after 30 mins by ethidium bromide staining-based agarose gel electrophoresis (reference value: 87.8%); in short: as §2
[13] = biological target: DNA topoisomerase 2-alpha (Homo sapiens) (UniProt P11388); test: Inhibition of human recombinant topoisomerase-2 alpha assessed as conversion of super-coiled plasmid DNA pBR322 to relaxed DNA at 20 uM after 30 mins by ethidium bromide staining-based agarose gel electrophoresis (reference value: 46.7%); in short: as §2
[14] = biological target: DNA topoisomerase 2-alpha (Homo sapiens) (UniProt P11388); test: Inhibition of human recombinant topoisomerase-2 alpha assessed as conversion of super-coiled plasmid DNA pBR322 to relaxed DNA at 20 uM after 30 mins by ethidium bromide staining-based agarose gel electrophoresis (reference value: 20.2%); in short: as §2

Compound	inhibition [1] [%]	Ratio [2]	inhibition [3] [%]	inhibition [4] [%]	Ratio [5]	IC50 (MCF7) [µM]	IC50 (HeLa) [µM]	IC50 (DU-145) [µM]	IC50 [6] [µM]	inhibition [7] [%]	inhibition [8] [%]	inhibition [9] [%]	inhibition [10] [%]	inhibition [11] [%]	inhibition [12] [%]	inhibition [13] [%]	inhibition [14] [%]
c1ccc(-c2cc(-c3ccco3)nc3c2Cc2ccccc2-3)cc1	41.3	0.91	5.7	18.7	0.58	> 50	5.22	7.74	16.6	–	–	–	–	–	–	–	–
c1ccc2c(c1)Cc1c(-c3ccoc3)cc(-c3ccsc3)nc1-2	–	< 0.2	–	–	1.15	> 50	> 50	> 50	20.6	1.2	95.9	10.9	–	–	–	–	–
c1ccc(-c2cc(-c3ccco3)nc3c2Cc2ccccc2-3)nc1	–	0.65	–	–	1.14	3.08	4.13	> 50	8.5	–	–	–	40.7	0.5	100	100	–
c1coc(-c2cc(-c3cccs3)nc3c2Cc2ccccc2-3)c1	76.3	1.69	3.9	40.5	1.25	4.11	3.2	6.71	37.7	–	–	–	–	–	–	–	14.6
c1coc(-c2cc(-c3ccsc3)nc3c2Cc2ccccc2-3)c1	–	< 0.2	–	–	1	> 50	> 50	> 50	31.6	2.8	84.1	68.5	–	–	–	–	–
c1coc(-c2cc(-c3ccsc3)c3c(n2)-c2ccccc2C3)c1	–	< 0.2	–	–	1.19	> 50	> 50	> 50	> 50	0	100	93	–	–	–	–	–
c1ccc(-c2cc(-c3ccsc3)nc3c2Cc2ccccc2-3)cc1	–	< 0.2	–	–	0.83	> 50	–	> 50	> 50	–	–	–	0.5	–	72.5	0	–
c1coc(-c2cc(-c3cccs3)c3c(n2)-c2ccccc2C3)c1	–	< 0.2	–	–	1	> 50	> 50	> 50	23.6	2	83.9	79.6	–	–	–	–	–
c1ccc(-c2cc(-c3cccs3)c3c(n2)-c2ccccc2C3)nc1	58.5	–	12	9	–	11	20.5	6.7	9.1	–	–	–	–	–	–	–	–
c1ccc2c(c1)Cc1c(-c3ccsc3)cc(-c3ccsc3)nc1-2	–	1.45	–	–	1.14	> 50	–	> 50	16.4	–	–	–	90.9	2.9	100	0	–
c1csc(-c2cc(-c3ccsc3)c3c(n2)-c2ccccc2C3)c1	–	< 0.2	–	–	1.14	> 50	–	> 50	> 50	–	–	–	10.1	–	100	0	–
c1coc(-c2cc(-c3ccoc3)c3c(n2)-c2ccccc2C3)c1	–	0.83	–	–	1.14	> 50	–	> 50	20.2	–	–	–	52.5	1.5	100	0	–
c1csc(-c2cc(-c3ccoc3)c3c(n2)-c2ccccc2C3)c1	–	< 0.2	–	–	1.19	> 50	> 50	37.3	34.6	1.7	100	66.7	–	–	–	–	–
c1coc(-c2cc(-c3ccco3)c3c(n2)-c2ccccc2C3)c1	38.2	0.85	6.4	44.6	1.38	5.4	8.14	20.6	> 50	–	–	–	–	–	–	–	15
